Screening data as filed in PubChem.
Calb biofilm kill – mixtures killing C. albicans biofilm; C. albicans biofilm persisters + clotrimazole, fluorescence viability; primary screen in compound mixtures of four per well; inhibition, % at 7.6 µM; 0.02% of 120,000 active;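 active means inhibition above 30.3% in the primary screen of four-compound pools, then above 30% when the compound was retested; inconclusive means passed the primary limit but could not be retested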;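 further: compounds exposed to preformed 24 h biofilms for 48 h; 0% = untreated biofilm control and 100% = clotrimazole plus chlorhexidine kill blank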
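Probe or stimulus – Clotrimazole 50 µg/mL co-treatment · System – C. albicans biofilms · Schedule – 24 h biofilm formation, then 48 h compound exposure, 37 °C · Evaluation – percent inhibition of biofilm viability · Technique – 2-h Alamar Blue fluorescence, 535/590 nm excitation/emission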
ROMK mod – modulates human ROMK potassium channel activity. Tet-inducible ROMK, thallium flux fluorescence; actives lie on both sides. 2% of 130,000 active. AID 1918. B-score at 10 µM;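 active means signal ratio slope over the read window, or its plate-corrected B-score, at least 3 SD from the plate mean, either direction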;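 further: B-score of the F/F0 ratio slope over 7 to 12 s after thallium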
Target sequence (P48048 whole entry, looked up): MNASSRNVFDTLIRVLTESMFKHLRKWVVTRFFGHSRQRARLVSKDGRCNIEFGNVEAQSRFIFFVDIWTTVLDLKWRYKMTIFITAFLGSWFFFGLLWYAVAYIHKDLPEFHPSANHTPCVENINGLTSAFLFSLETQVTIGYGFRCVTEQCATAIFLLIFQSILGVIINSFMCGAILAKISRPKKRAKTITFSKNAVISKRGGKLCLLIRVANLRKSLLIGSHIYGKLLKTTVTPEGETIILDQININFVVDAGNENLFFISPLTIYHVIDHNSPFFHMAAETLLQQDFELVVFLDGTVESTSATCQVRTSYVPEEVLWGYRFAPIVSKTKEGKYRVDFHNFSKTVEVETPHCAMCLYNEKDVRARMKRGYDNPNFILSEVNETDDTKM
ROMK hit retest – human ROMK channel modulation, retest confirmation; shares compounds with ROMK mod; ROMK thallium flux, fluorescence ratio; hits give low values; normalized thallium flux (F/F0 slope) at 10 µM; 54% of 3,000 active; AID 1917;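 active means Flux at 10 µM at least 3 SD below or above vehicle control mean in one or both replicates; inconclusive means no clear call, values can overlap the other calls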
Starred values were filed as active, the others as inactive; ? = inconclusive; . = no result given. Only a selection was taken, and hits are over-represented in it overall.

SMILES | Calb biofilm kill | ROMK mod | ROMK hit retest
CC(C)OCCCNC(=O)C1CCC(CNS(=O)(=O)c2ccc(Cl)cc2)CC1 (configuration not stated) | 14 | 0.26 | .
O=C(CCn1c(=O)[nH]c2ccsc2c1=O)NCc1ccc(F)cc1 | 12 | 1.3 | .
C=CCn1c(SCC(N)=O)nnc1-c1cccc(Br)c1 | . | . | 0.087
O=C1CC(=O)N(CCc2ccccc2)C(=O)N1CCc1ccccc1 | . | 0.36 | .
Cc1ccc(NC(=O)/C=C/c2ccco2)nc1 | 18 | 4.5* | 0.09
O=C(O)C1CC=CCC1C(=O)c1ccccc1 (configuration not stated) | . | 3.4* | 0.081
CCc1ccc2nc(SCC(=O)Nc3nnc(C)s3)c(C)cc2c1 | 14 | 0.92 | 0.091
C=CCN1C(=O)c2cccc3c(N4CCCCC4)ccc(c23)C1=O | 5 | . | .
COc1ccc(/C=N/NC(=O)CCc2n[nH]c(=O)[nH]c2=O)cc1OC | 1 | . | .
COc1ccccc1N(Cc1ccccc1)S(=O)(=O)c1cccc(C(=O)Nc2ccc(C(C)=O)cc2)c1 | 9 | 1.1 | .
Cc1nc2c(sc3nc4c(cc32)COC(C)(C)C4)c(=O)n1CC(=O)NCc1ccco1 | . | 4.1* | 0.09
CN(C)CC1CCCCC1OC(=O)c1ccc(Br)cc1 (configuration not stated) | 4 | 0.32 | .
C/C(=N\NC(=O)c1ccccc1)c1cc2cc([N+](=O)[O-])ccc2oc1=O | 12 | -2.9* | 0.055*
O=C(O)c1cc([N+](=O)[O-])ccc1N1CCCCC1 | 10 | 0.17 | .
O=C1Nc2ccccc2OCc2c1cccc2[N+](=O)[O-] | -5 | 3.5* | 0.1*
CCOc1ccccc1CNCCNC(=O)c1nonc1N | 8 | . | .
O=C(CCl)Nc1nc(-c2ccco2)c(-c2ccco2)s1 | 8 | -4.2* | 0.053*
Cc1cc2c(cc1C)N(C(=O)CSc1nncn1C)C(C)(C)c1ssc(=S)c1-2 | 8 | -3.5* | 0.064*
O=C(c1ccc(Oc2cc(Cl)cc(Cl)c2)o1)N1CCCCC1 | 5 | . | .
CC12COC3(P(=O)(c4ccccc4)c4ccccc4)CC1CCC23CP(=O)(c1ccccc1)c1ccccc1 (configuration not stated) | 8 | -2.9* | 0.051*
N#C/C(=C\c1ccc(OC(=O)c2ccc(Cl)s2)cc1)c1nc2ccccc2[nH]1 | 12 | -0.71 | .
O=C(O)c1cc(N2C(=O)CCC2=O)ccc1NCc1cccnc1 | 20 | . | .
CCOC(=O)N1CCN(C(=O)C2CCCN(S(=O)(=O)c3cccnc3)C2)CC1 (configuration not stated) | . | . | 0.078
O=C1/C(=C/c2ccncc2)SC(=S)N1Cc1ccccc1 | 12 | . | .
CCn1c(=O)c([N+](=O)[O-])c(N2CCSCC2)c2ccccc21 | -1 | . | .
SMILES | Calb biofilm kill | ROMK mod | ROMK hit retest
Cc1nn(-c2ccccc2)c(Cl)c1/C=C1\SC(=S)N(CCCCCC(=O)O)C1=O | 15 | . | .
COc1ccccc1CNC(=O)c1ccc(OC(C)C)cc1 | 11 | 1.5 | .
COc1ccc(CCn2c(C)cc(C(=O)CCl)c2C)cc1OC | 2 | -1.5 | .
NC1=NC(=O)C2(COC(c3cccnc3)OC2)S1 (configuration not stated) | 3 | -1.8 | .
Cn1nc(C(C)(C)C)c(NC(=O)c2cccs2)c1C(C)(C)C | 20 | . | .
Cc1cccc(COCC(Cc2ccccc2)N2CCN(C(=O)c3ccc(Cl)c(Cl)c3)CCC2=O)c1 (configuration not stated) | 18 | -2.6* | 0.06*
COC(=O)c1cc(=O)n(-c2ccc(C(F)(F)F)cc2)[nH]1 | 5 | . | .
Cc1ccccc1OC1=NS(=O)(=O)c2ccccc21 | 25 | -2.6* | 0.064*
Cc1ccn(-c2cc(O)c(-n3ccc(C)n3)cc2O)n1 | 17 | 0.037 | .
Cc1ccc(/C=N/Nc2nc(N3CCCCC3)nc(N3CCCCC3)n2)o1 | 10 | -1.7 | .
CNC(=S)N(Cc1cc2cc(OC)c(OC)cc2[nH]c1=O)C1CCCC1 | 30 | -0.68 | .
Cc1ccsc1/C=C1/NC(=O)N(Cc2ccc(F)cc2)C1=O | -8 | 0.19 | .
O=[N+]([O-])c1ccc2c(c1)ncn2-c1ccccc1 | 17 | . | .
CC(=O)Nc1sc2c(c1C#N)CCC2 | 14 | -1.3 | .
Cc1ccc(C(=O)N2NC(c3ccc(F)cc3)C3C(=O)N(c4ccc(C)c(C)c4)C(=O)C32)cc1 (configuration not stated) | 10 | -0.1 | .
COCC(=O)N1CCN(c2cccc(C(F)(F)F)c2)CC1 | 25 | . | .
COc1cc(Cl)c(C)cc1NC(=O)CNC(C)c1ccccc1OC (configuration not stated) | 12 | -4* | 0.061*
CCOc1ccc(-n2c(C)nc3cc(C(=O)NCc4ccc5c(c4)OCO5)ccc32)cc1 | 18 | 2.3 | .
Nc1nn(-c2ccccc2)c(N)c1N=Nc1cccc(F)c1 | 14 | 3.4* | 0.086
CCNS(=O)(=O)c1ccc(CCC(=O)NCCC2=CCCCC2)cc1 | 9 | -0.65 | .
COC(=O)c1ccccc1NC(=S)N(Cc1ccc2c(c1)OCO2)Cc1cc2ccc(OC)cc2[nH]c1=O | 20 | 0.24 | .
